Sampled rows, rich in hits. Any-hit rate of the full collection: about 2.7%.
CSN deneddyl inh – blocks human CSN-mediated cullin deneddylation; Q92905; Purified CSN, SCF-Nedd8-OG deneddylation, fluorescence polarization; inhibition, % at 12.5 µM; 0.38% of 360,000 active; AID 651999;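 active means pattern-corrected inhibition above about 35%, with an unprinted fluorescence ratio check between 0.5 and 1.5, limit read from the data, passing the limit was not always enough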;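 further: 0% = enzyme with substrate and 100% = substrate without enzyme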
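Assay system: Purified human Csn5 enzyme expressed in HEK293T cells | Amount: Enzyme 0.24 nM | Measured by: Fluorescence polarization readout | Medium: Tris/NaCl/DTT buffer, pH 7.5 | Compound dosing: One concentration, 12.5 µM, 0.25% DMSO | Times: 90 min incubation of compound, enzyme and substrate at room temperature | Control set: no-enzyme wells high, enzyme-with-substrate wells low | Read-out: % inhibition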
TPT1 inh – C. albicans TPT1 enzyme inhibition. recombinant caTPT1, FP RNA substrate dephosphorylation. inhibition, % at 5 µM. 0.81% of 300,000 active. AID 1962;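 active means inhibition above the mean of all tested compounds plus 3 SD, set per screening campaign, cut at about 24% in these data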;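 further: plate controls were DMSO alone for no effect and ferristatin control at 100 nM for full effect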
Rpn11 inh – blocks the human proteasome subunit Rpn11 | O00487 | human 26S proteasome, Ub4-pepOG fluorescence polarization; 20S core pre-blocked with epoxomicin | inhibition, % at 20 µM | 0.59% of 360,000 active;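 active means inhibition at 20 µM, scaled to each plate's controls, above about 33%, limit read from the data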
Target sequence (O00487 whole entry, looked up): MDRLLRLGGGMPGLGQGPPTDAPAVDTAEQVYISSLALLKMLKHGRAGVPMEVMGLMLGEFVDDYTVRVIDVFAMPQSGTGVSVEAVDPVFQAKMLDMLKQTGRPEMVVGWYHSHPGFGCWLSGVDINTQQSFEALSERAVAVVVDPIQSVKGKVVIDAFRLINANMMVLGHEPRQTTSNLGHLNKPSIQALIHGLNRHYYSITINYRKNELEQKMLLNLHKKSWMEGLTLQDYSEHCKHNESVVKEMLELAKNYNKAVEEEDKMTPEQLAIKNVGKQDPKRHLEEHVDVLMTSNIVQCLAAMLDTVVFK
PP1 counter – blocks human PP1-alpha phosphatase, a PP5 counter-screen; P62136; 0.9% of 320,000 active; AID 2235; inhibition, % at 6.7 µM; purified PP1alpha, OMFP fluorescence;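 active means inhibition above the mean inhibition of all tested compounds plus 3 SD, computed separately for each screening campaign, cut at about 15% in these data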
NadD inh – NadD (S. aureus) enzyme inhibition; inhibition, % at 20 µM; 0.78% of 360,000 active; purified NadD enzyme, colorimetric absorbance read-out; in the data active means inhibition above about 26%
HNF4A DNA FP – change in binding of human HNF4 alpha to DNA; P41235; 0.3% of 360,000 active; activity change, % at 10 µM; AID 1224865; HNF4a-FITC DNA binding, fluorescence polarization, 1 h; in the data active means activity change above about 30%, passing the limit was not always enough
Numbers without * were called inactive; nt = not tested or not shown.

SMILES | CSN deneddyl inh | TPT1 inh | Rpn11 inh | PP1 counter | NadD inh | HNF4A DNA FP
CN(C)c1ccc(/C=C(\C#N)C(=O)NCc2ccco2)cc1 | nt | 43* | nt | 6 | nt | nt
Cc1ccc(N=Nc2c(N)[nH]n3c(=O)cc(-c4ccccc4)nc23)cc1 | -6 | -3 | -7 | 5 | 55* | 1
CCC1CCCCN1CCCNC(=O)c1ccc(CS(=O)(=O)Cc2ccc(Cl)cc2)o1 (centres undefined) | -3 | 0 | 9 | 6 | -4 | 4
Cc1ccc(S(=O)(=O)/N=C2\C=C(NS(=O)(=O)c3ccccc3)C(=O)c3ccccc32)c(C)c1 | 3 | nt | 9 | nt | 32* | -2
COC(=O)c1c(C)[nH]c(O)c1C=Nc1ccc(Oc2ccccc2)cc1 | 90* | 2 | 34 | 3 | -4 | 17
CC(CCC(C)C(C)(C)C)[C@@H]1CC[C@H]2C3C[C@H](OS(O)(=S)=S)[C@H]4C[C@H](OS(O)(=S)=S)[C@@H](OS(O)(=S)=S)C[C@]4(C)[C@H]3CC[C@]12C (some centres undefined) (tested in a mixture with another compound) | 35* | nt | 133* | nt | 53* | -82
Cc1noc(C)c1-c1ccc(C(=O)NCc2cccs2)c2occc12 | -5 | nt | 1 | nt | -2 | 5
COc1cc(C(=O)NCCSc2ccc(Br)cc2)cc(OC)c1OC | 70* | 0 | -8 | -5 | -3 | 1
CC(C)c1ccccc1NC(=O)COc1ccc2c(=O)c(Oc3ccc4ccccc4c3)coc2c1 | nt | 0 | nt | 18* | nt | nt
NS(=O)(=O)c1ccc(-n2nc(C(=O)O)cc2-c2ccc(Cl)cc2)cc1 | -2 | -2 | -5 | 9 | 2 | -2
CC(=O)N1CCc2c(sc(NC(=O)C3CC3)c2-c2nc3ccccc3s2)C1 | 44* | 19 | nt | 8 | 3 | 35*
CN1CCN(C(=O)c2cccc(-c3cnc4cnc(-c5ccccc5Oc5ccccc5)cn34)c2)CC1 | -1 | nt | -4 | nt | 3 | -2
Fc1ccc2nc(N3CCCC3)sc2c1 | -6 | -1 | 0 | 2 | -2 | 34*
Cc1nc2c3ccccc3nc(NNC(=O)CCC(=O)N3CCCC(C)C3)n2n1 (centres undefined) | -4 | -3 | 5 | -1 | 3 | -1
COC(=O)c1ccc(NS(=O)(=O)c2ccc(S(=O)(=O)N3CCOCC3)cc2)cc1 | 5 | nt | -2 | nt | -2 | 3
COc1cc(C(=O)NC(=S)Nc2ccc(Cl)cn2)cc(OC)c1OC | 2 | -1 | -10 | -4 | -10 | -2
CC(=NNC(=O)CCC(=O)Nc1ccccc1Cl)c1ccco1 | -1 | nt | -5 | nt | -1 | 2
O=[N+]([O-])c1ccc(-c2nnc(S)n2-c2ccccc2)cc1 | nt | 2 | nt | -1 | nt | nt
COc1cc(C2Nc3cccc4cccc(c34)N2)ccc1OC(C)=O | 3 | 1 | -24 | 3 | 47* | 1
FC(F)(F)c1ccc(CN2C[C@@H]3C(c4ccccc4)C4(c5cccnc5)CC3(C4)[C@H]2c2ccccc2)cc1 (some centres undefined) | 0 | 0 | 8 | 1 | 25 | -3
COC(=O)c1ccccc1NC1=C/C(=N\S(=O)(=O)c2ccc(C(=O)O)cc2)c2ccccc2C1=O | 16 | -3 | -28 | 5 | 47* | -2
O=C(c1cccc([N+](=O)[O-])c1)c1ccc2[nH]c(=O)[nH]c2c1 | 97* | 4 | -4 | 1 | 7 | 4
Cc1cc(C)c(C)c(S(=O)(=O)N2CCC(C(=O)NCCCN3CCCC3=O)CC2)c1C | -4 | nt | 2 | -7 | -3 | 0
Cc1cccc(Cc2cnc(N3C(=N)SC(c4ccccc4)C3=O)s2)c1 (centres undefined) | 3 | 2 | 11 | 15* | 16 | -1
Cc1cccc(NC(=O)CCc2nc3sc4c(c3c(=O)[nH]2)CCCC4)c1 | -2 | -6 | 3 | 1 | -1 | 2
COc1cccc2c(=O)c3c([nH]c12)OC(C)(C)C3 | -3 | 0 | 1 | -1 | -8 | 8
CCCN(CC1CC1)C(=S)Nc1ccc(C(C)=O)cc1 | -4 | 0 | -2 | -2 | 0 | 1
CC1Sc2ccc(S(=O)(=O)N3CCC(C(=O)Nc4ccc(Cl)cc4)CC3)cc2NC1=O (centres undefined) | 9 | 14 | nt | 4 | 7 | 41*
